In ChEMBL document CHEMBL1126204, “Nucleic acid related compounds. 74. Synthesis and biological activity of 2'(and 3')-deoxy-2'(and 3')-methylenenucleoside analogues that function as mechanism-based inhibitors of S-adenosyl-L-homocysteine hydrolase and/or ribonucleotide reductase” (J Med Chem, 1992):

Assays:
[1] = In vitro inhibition of FM3A (murine carcinoma) cell proliferation.; format: functional; settings: Mus musculus
Summary of the method: (§1)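 Murine FM3A or L1210 cells in Eagle's MEM with 10% inactivated FCS, 2 mM L-glutamine and 0.075% NaHCO₃, seeded at 5 × 10⁵ cells/mL with compound (0.001–500 µM). After 2 days at 37 °C in humidified CO₂, viable cells were counted with a Coulter counter. IC₅₀ = 50% fewer viable cells; mean of 2–4 experiments.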

[2] = test system: MT4; experiment: In vitro inhibition of MT-4 (Human T-lymphocyte) cell proliferation.; format: functional, cell-based
Summary of the method: (§2)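 Human Molt/4F, MT-4, and Raji cells (wild-type, TK⁻ or dCK⁻) in RPMI-1640 with 10% inactivated FCS, 2 mM L-glutamine and 0.075% NaHCO₃, seeded at 7.5 × 10⁵ cells/mL with compound (0.001–500 µM). Incubated 3 days at 37 °C in humidified CO₂; viable cells counted by Coulter counter. IC₅₀ = 50% reduction in viable cells; means of 2–4 independent experiments.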

[3] = test system: L1210; experiment: In vitro inhibition of L1210 (murine leukemia) cell proliferation.; format: functional, cell-based; settings: Mus musculus; summary of the method: as §1
[4] = In vitro inhibition of Molt/4f (Human T-lymphoblast) cell proliferation.; format: functional; summary of the method: as §2
[5] = test system: L1210; experiment: Antitumor activity in mice bearing L1210 murine leukemia cell line at a dose of 50 mg/kg/day.; format: functional, Mus musculus
Summary of the method: (§3)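 DBA/2 mice (20 g) inoculated ip with 10⁶ L1210 leukemia cells; test agent given ip once daily for 5 successive days beginning 1 day after inoculation, dissolved in Eagle's MEM containing 2.5% Tween (250 μL injection). Untreated tumor-bearing controls; read-out mean survival time in days, 7–15 mice per group.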

[6] = organism: Homo sapiens; experiment: Concentration required to inhibit the proliferation of human T-lymphocyte CEM/o cells by 50%; format: functional
Summary of the method: (§4)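 Wild-type CEM and kinase-deficient sublines (AK⁻, dCK⁻, AK⁻/dCK⁻) grown in RPMI-1640 with 10% inactivated FCS, 2 mM L-glutamine and 0.075% NaHCO₃. Cells were exposed to compound at 0.001–500 µM for 3 days at 37 °C in humidified CO₂. Viable cells counted by Coulter counter; IC₅₀ = 50% reduction in viable cells. Mean of 2–4 independent experiments.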

[7] = test system: L1210; experiment: Concentration required to inhibit the proliferation of L1210 murine leukemia cell line by 50% in presence of exogenous nucleoside dCyd (500 ug/mL).; format: functional, cell-based; settings: Mus musculus
Summary of the method: (§5)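 L1210 murine leukemia cells in Eagle's MEM with 10% inactivated fetal calf serum, 2 mM L-glutamine and 0.075% NaHCO₃. 5 × 10⁵ cells/mL were exposed to test compound (0.001–500 µM) together with the stated exogenous nucleoside at subtoxic level. Incubated 2 days at 37 °C in humidified CO₂. Viable cells were counted by Coulter counter. IC₅₀ = 50% reduction in viable cell number; mean of 2–4 independent experiments.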

[8] = organism: Homo sapiens; experiment: Concentration required to inhibit the proliferation of human T-lymphocyte CEM/dCK-(dcyd kinase deficient) cells by 50%; format: functional; summary of the method: as §4
[9] = test system: L1210; experiment: Concentration required to inhibit the proliferation of L1210 murine leukemia cell line by 50% in presence of exogenous nucleoside dUrd (125 ug/mL).; format: functional, cell-based; settings: Mus musculus; summary of the method: as §5
[10] = test system: Raji; experiment: Inhibition of human tumor B-lymphoblast Raji/TK-(thymidine kinase deficient) cell proliferation; format: functional, cell-based; summary of the method: as §2
[11] = test system: L1210; experiment: Antitumor activity in mice bearing L1210 murine leukemia cell line at a dose of 100 mg/kg/day.; format: functional, Mus musculus; summary of the method: as §3
[12] = test system: Raji; experiment: Inhibition of human tumor B-lymphoblast Raji/dCK-(dcyd kinase deficient) cell proliferation; format: functional, cell-based; summary of the method: as §2
[13] = test system: L1210; experiment: Concentration required to inhibit the proliferation of L1210 murine leukemia cell line by 50% in presence of exogenous nucleoside (d)Thd (5 ug/mL).; format: functional, cell-based; settings: Mus musculus; summary of the method: as §5
[14] = test system: Raji; experiment: Inhibition of human tumor B-lymphoblast Raji/O cell proliferation; format: functional, cell-based; summary of the method: as §2
[15] = test system: L1210; experiment: Concentration required to inhibit the proliferation of L1210 murine leukemia cell line by 50% in presence exogenous necleoside dCyd (100 uM).; format: functional, cell-based; settings: Mus musculus, in the assay text read “1000 uM” for “100 uM”; summary of the method: as §5
[16] = Concentration required to inhibit the proliferation of human T-lymphocyte CEM/AK-/dCK-(Ado and dCyd kinase deficient) cells by 50%
[17] = Concentration required to inhibit the proliferation of human T-lymphocyte CEM cells by 50% in presence exogenous necleoside dCyd (100 uM).; format: functional, cell-based; settings: CCRF-CEM, in the assay text read “1000 uM” for “100 uM”
Summary of the method: (§6)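 CEM human T-lymphocytes in RPMI-1640 with 10% inactivated FCS, 2 mM L-glutamine and 0.075% NaHCO₃. Test compound (0.001–500 µM) was co-added with the stated subtoxic exogenous nucleoside(s). Incubated 3 days at 37 °C in humidified CO₂, then viable cells counted by Coulter counter. IC₅₀ is the level giving 50% fewer viable cells; means of 2–4 independent experiments.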

[18] = test system: L1210; experiment: Antitumor activity in mice bearing L1210 murine leukemia cell line at a dose of 25 mg/kg/day.; format: functional, Mus musculus; summary of the method: as §3
[19] = Concentration required to inhibit the proliferation of human T-lymphocyte CEM cells by 50% in presence exogenous necleoside Ado (100 uM).; format: functional, cell-based; settings: CCRF-CEM, in the assay text read “1000 uM” for “100 uM”; summary of the method: as §6
[20] = Concentration required to inhibit the proliferation of human T-lymphocyte CEM/dCK-(dCyd kinase deficient) cells by 50%
[21] = test system: L1210; experiment: Concentration required to inhibit the proliferation of L1210 murine leukemia cell line by 50% in presence exogenous necleoside Ado (100 uM).; format: functional, cell-based; settings: Mus musculus, in the assay text read “1000 uM” for “100 uM”; summary of the method: as §5
[22] = test system: L1210; experiment: Antitumor activity in mice bearing L1210 murine leukemia cell line at a dose of 12.5 mg/kg/day.; format: functional, Mus musculus; summary of the method: as §3
[23] = Concentration required to inhibit the proliferation of human T-lymphocyte CEM cells by 50% in presence exogenous necleoside Ado+dCyd (100 uM).; format: functional, cell-based; settings: CCRF-CEM, in the assay text read “1000 uM” for “100 uM”; summary of the method: as §6
[24] = test system: L1210; experiment: Concentration required to inhibit the proliferation of L1210 murine leukemia cell line by 50% in presence exogenous necleosides dCyd+Ado (100 uM).; format: functional, cell-based; settings: Mus musculus, in the assay text read “1000 uM” for “100 uM”; summary of the method: as §5
[25] = Concentration required to inhibit the proliferation of human T-lymphocyte CEM/AK-(Ado kinase deficient) cells by 50%
[26] = test system: L1210; experiment: Concentration required to inhibit the proliferation of L1210 murine leukemia cell line by 50% in presence exogenous necleoside Guo (50 uM).; format: functional, cell-based; settings: Mus musculus; summary of the method: as §5
[27] = test system: CEM (Homo sapiens); experiment: Concentration required to inhibit the proliferation of human T-lymphocyte CEM/o cells by 50%
[28] = Concentration required to inhibit the proliferation of human T-lymphocyte CEM/AK-/dCK-(Ado and dCyd kinase deficient) cells by 50%; format: functional; summary of the method: as §4
[29] = Concentration required to inhibit the proliferation of human T-lymphocyte CEM/dCK-(dCyd kinase deficient) cells by 50%; format: functional; summary of the method: as §4
[30] = test system: CEM (Homo sapiens); experiment: Concentration required to inhibit the proliferation of human T-lymphocyte CEM/o cells by 50%; remark: listed apart in the source
[31] = Concentration required to inhibit the proliferation of human T-lymphocyte CEM/AK-(Ado kinase deficient) cells by 50%; format: functional; summary of the method: as §4

Row | SMILES | IC50 [3] | IC50 [1] | IC50 [2] | IC50 [4] | further results
1 | C=C1C(n2ccc(N)nc2=O)O[C@H](CO)[C@@H]1O (stereo partly drawn) | 2 µM | 11 µM | 0.19 µM | 0.11 µM | Mean survival time [5]: 12 days; IC50 [6]: 0.046 µM; IC50 [7]: 475 µM; IC50 [8]: 60 µM; IC50 [9]: 1.47 µM; IC50 [10]: 0.035 µM; Mean survival time [11]: 15.6 days; IC50 [12]: 31 µM; IC50 [13]: 1.18 µM; IC50 [14]: 0.025 µM
2 | C=C1[C@H](n2cnc3c(N)nc(N)nc32)O[C@H](CO)[C@H]1O | 8.2 µM | 67 µM | > 500 µM | 22 µM | IC50 [15]: 16 µM; Mean survival time [5]: 3 days; IC50 [16]: 194 µM; IC50 [17]: 133 µM; Mean survival time [18]: 8.7 days; IC50 [19]: 21 µM; IC50 [20]: 196 µM; IC50 [21]: 48 µM; Mean survival time [22]: 9.1 days; IC50 [23]: 95 µM; Mean survival time [11]: 2 days; IC50 [24]: 41 µM; IC50 [25]: 38 µM; IC50 [26]: 44 µM; IC50 [27]: 7.7 µM
3 | C=C1[C@@H](O)[C@H](n2ccc(N)nc2=O)O[C@@H]1CO | 378 µM | > 500 µM | 121 µM | 172 µM | IC50 [6]: 63 µM; IC50 [8]: > 500 µM; IC50 [10]: 52 µM; IC50 [12]: > 500 µM; IC50 [14]: 33 µM
4 | C=C1[C@@H](O)[C@H](n2cnc3c(N(C)C)nc(N)nc32)O[C@@H]1CO | > 500 µM | > 500 µM | > 500 µM | > 500 µM | 
5 | C=C1[C@@H](O)[C@H](n2cnc3c(OC)nc(N)nc32)O[C@@H]1CO | 446 µM | 439 µM | > 500 µM | > 500 µM | 
6 | C=C1[C@@H](O)[C@H](n2cnc3c(O)nc(N)nc32)O[C@@H]1CO | > 200 µM | > 200 µM | > 200 µM | > 200 µM | IC50 [28]: > 500 µM; IC50 [29]: > 500 µM; IC50 [30]: > 500 µM; IC50 [31]: > 500 µM

More lines, main results first:

Row | IC50 [3] | SMILES | IC50 [1] | IC50 [2] | IC50 [4] | further results
7 | 10 µM | C=C1[C@H](n2cnc3c(Cl)nc(N)nc32)O[C@H](CO)[C@H]1O | 50 µM | 176 µM | 22 µM | 
8 | 441 µM | C=C1[C@@H](O)[C@H](n2cnc3c(Cl)nc(N)nc32)O[C@@H]1CO | 469 µM | > 500 µM | > 500 µM | 
9 | 20 µM | C=C1[C@H](n2cnc3c(S)nc(N)nc32)O[C@H](CO)[C@H]1O | 26 µM | 0.48 µM | 24 µM | 
10 | 65 µM | C=C1[C@H](n2cnc3c(N)ncnc32)O[C@H](CO)[C@H]1O | 232 µM | 131 µM | > 500 µM | 
11 | 10 µM | C=C1[C@H](n2cnc3c(OC)nc(N)nc32)O[C@H](CO)[C@H]1O | 41 µM | 180 µM | 23 µM | 
